How the values were obtained:
[1] = target: T1, Quinolone resistance protein NorA (Staphylococcus aureus) (UniProt P0A0J7); assay: Inhibition of NorA efflux pump in Staphylococcus aureus 1199B assessed as reduction of ciprofloxacin MIC after 24 hrs by broth checkerboard method
T1 sequence (whole entry): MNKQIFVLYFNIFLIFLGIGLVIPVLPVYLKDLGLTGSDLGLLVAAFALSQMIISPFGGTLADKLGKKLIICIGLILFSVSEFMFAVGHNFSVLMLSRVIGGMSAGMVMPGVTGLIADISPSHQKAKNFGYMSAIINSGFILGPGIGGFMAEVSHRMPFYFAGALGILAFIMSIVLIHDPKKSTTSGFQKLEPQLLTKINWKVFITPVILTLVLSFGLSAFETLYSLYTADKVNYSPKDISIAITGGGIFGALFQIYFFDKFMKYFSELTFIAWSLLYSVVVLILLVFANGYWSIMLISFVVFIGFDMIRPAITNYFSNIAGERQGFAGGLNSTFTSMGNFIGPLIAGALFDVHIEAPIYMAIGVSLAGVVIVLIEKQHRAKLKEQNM

[2] = target: T1, Quinolone resistance protein NorA (Staphylococcus aureus); assay: Inhibition of NorA efflux pump in Staphylococcus aureus 1199B after 24 hrs by broth checkerboard method
[3] = target: T1, Quinolone resistance protein NorA (Staphylococcus aureus); assay: Inhibition of NorA efflux pump in Staphylococcus aureus 1199B assessed as potentiation of ciprofloxacin-induced antimicrobial activity after 24 hrs by broth checkerboard method
Method in brief: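 Potentiation factor was derived from 24 h, 37 °C checkerboard ciprofloxacin MICs against S. aureus 1199B in Mueller-Hinton broth. Each inhibitor-concentration column was weighted in ascending order: 10 for column 2 (50), adding 10 per column up to 70 for […] (0.8), so that activity at lower inhibitor concentrations counts more.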

[4] = target: T1, Quinolone resistance protein NorA (Staphylococcus aureus); assay: Inhibition of NorA efflux pump in Staphylococcus aureus 1199B assessed as reduction in MIC of ciprofloxacin by broth checkerboard method

fold change (FC) [1] | MIC [2] [µg/mL] | PF [3] | logPF [3] | MEC [4] [µg/mL] | Compound
4 | > 100 | 140 | 2.15 | 50 | O=C(/C=C/C=C/c1ccc2c(c1)OCO2)Nc1ccccc1
2 | > 100 | 300 | 2.48 | 3.12 | O=C(/C=C/C=C/c1ccc2c(c1)OCO2)Nc1ccc(NC(=O)c2ccccc2)cc1
0 | > 100 |  |  | 50 | CCCNC(=O)/C=C/C=C/c1ccc2c(c1)OCO2
 | 8 |  |  |  | O=C(O)c1cn(C2CC2)c2cc(N3CCNCC3)c(F)cc2c1=O
2 | > 100 | 300 | 2.48 | 3.12 | O=C(/C=C/C=C/c1ccc2c(c1)OCO2)Nc1ccc2ncsc2c1
0 | > 100 |  |  | 50 | O=C(O)/C=C/C=C/c1ccc2c(c1)OCO2
2 | > 100 | 60 | 1.78 | 25 | CC(C)CCNC(=O)/C=C/C=C/c1ccc2c(c1)OCO2
2 | > 100 | 360 | 2.56 | 3.12 | O=C(/C=C/C=C/c1ccc2c(c1)OCO2)Nc1ccc(C(=O)Nc2ccccc2)cc1
2 | > 100 | 20 | 1.3 | 50 | CCN(CC)C(=O)CCCCc1ccc2c(c1)OCO2
2 | > 100 | 60 | 1.78 | 25 | CC(O)CCNC(=O)/C=C/C=C/c1ccc2c(c1)OCO2 (stereo not drawn)
4 | > 100 | 140 | 2.15 | 50 | O=C(/C=C/C=C/c1ccc2c(c1)OCO2)NCC(O)c1ccccc1 (stereo not drawn)
4 | > 100 | 260 | 2.42 | 25 | CC(=O)Nc1ccc(NC(=O)/C=C/C=C/c2ccc3c(c2)OCO3)cc1
2 | > 100 | 200 | 2.3 | 6.25 | O=C(/C=C/C=C/c1ccc2c(c1)OCO2)Nc1nc2ccccc2s1
2 | > 100 | 60 | 1.78 | 25 | N#Cc1ccc(NC(=O)/C=C/C=C/c2ccc3c(c2)OCO3)cc1
2 | > 100 | 60 | 1.78 | 25 | NC(=O)c1ccc(NC(=O)/C=C/C=C/c2ccc3c(c2)OCO3)cc1
2 |  | 60 | 1.78 |  | CCC(CC)NC(=O)/C=C/C=C/c1ccc2c(c1)OCO2

fold change (FC) [1] | MIC [2] [µg/mL] | PF [3] | logPF [3] | MEC [4] [µg/mL] | Compound
4 | > 100 | 320 | 2.51 | 12.5 | CC(=O)Nc1cccc(NC(=O)/C=C/C=C/c2ccc3c(c2)OCO3)c1
8 | > 100 | 660 | 2.82 | 50 | N#Cc1cccc(NC(=O)/C=C/C=C/c2ccc3c(c2)OCO3)c1
2 | > 100 | 200 | 2.3 | 6.25 | O=C(/C=C/C=C/c1ccc2c(c1)OCO2)Nc1ccc(CO)cc1
4 | > 100 | 260 | 2.42 | 25 | CC(=O)Nc1ccccc1NC(=O)/C=C/C=C/c1ccc2c(c1)OCO2
0 | > 100 |  |  | 50 | CCC(CO)NC(=O)/C=C/C=C/c1ccc2c(c1)OCO2 (stereo not drawn)
2 | > 100 | 20 | 1.3 | 50 | O=C(CCCCc1ccc2c(c1)OCO2)N1CCCCC1
2 | > 100 | 60 | 1.78 | 25 | CN1CCN(C(=O)/C=C/C=C/c2ccc3c(c2)OCO3)CC1
0 | > 100 |  |  | 50 | O=C(/C=C/C=C/c1ccc2c(c1)OCO2)N1CCOCC1
2 | > 100 | 60 | 1.78 | 25 | CC(C)CNC(=O)/C=C/C=C/c1ccc2c(c1)OCO2
2 | > 100 | 60 | 1.78 | 25 | O=C(/C=C/C=C/c1ccc2c(c1)OCO2)Nc1cccc(CO)c1
0 | > 100 |  |  | 50 | CC(C)NC(=O)/C=C/C=C/c1ccc2c(c1)OCO2
2 | > 100 | 20 | 1.3 | 50 | CC(=O)Nc1ccccc1NC(=O)CCCCc1ccc2c(c1)OCO2
 | > 100 | 60 | 1.78 | 25 | O=C(/C=C/C=C/c1ccc2c(c1)OCO2)N1CCCCC1
2 | > 100 | 60 | 1.78 | 25 | O=C(/C=C/C=C/c1ccc2c(c1)OCO2)Nc1ccccc1CO
2 | > 100 | 60 | 1.78 | 25 | CCN(CC)C(=O)/C=C/C=C/c1ccc2c(c1)OCO2
